Assay outcomes as filed in PubChem.
UCH37 inh: blocks the human deubiquitinase UCH37. Q9Y5K5. purified proteasome/UCH37, Ub-AMC cleavage fluorescence. inhibition, % (test concentration not listed). hit rate 0.33% among 330,000;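 active = mean inhibition over replicate wells above about 20%, limit read from the data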;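 note: 0% = compound-free wells with enzyme and 100% = wells lacking proteasome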
Target sequence (Q9Y5K5 whole entry, looked up): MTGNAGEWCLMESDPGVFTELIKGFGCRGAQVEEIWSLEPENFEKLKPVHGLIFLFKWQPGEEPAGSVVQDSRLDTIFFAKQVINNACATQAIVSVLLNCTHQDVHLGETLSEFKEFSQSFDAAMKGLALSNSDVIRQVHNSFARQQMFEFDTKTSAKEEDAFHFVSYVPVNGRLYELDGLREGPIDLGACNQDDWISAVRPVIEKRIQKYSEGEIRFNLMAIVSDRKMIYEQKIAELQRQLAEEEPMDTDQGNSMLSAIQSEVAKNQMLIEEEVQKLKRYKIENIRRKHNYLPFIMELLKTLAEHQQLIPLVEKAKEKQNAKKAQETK
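Material: human UCH37 enzyme supplied as purified proteasome complex / Amount: 0.15 nM proteasome as dispensed / Buffer or medium: pH 7.4 Tris-HCl (50 mM) with ovalbumin, ATP-MgCl2, DTT / Times: preincubation 30 min, reaction 25 min, room temperature / Technique: AMC fluorescence from Ub-AMC cleavage, excitation 355 nm, emission 460 nm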
CHOP inhibitor: CHOP inhibition in unfolded protein response; CHO-K1 CHOP-promoter luciferase, tunicamycin-induced, 15-18 h; inhibition, % at 10 µM; hit rate 3.8% among 220,000;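 active = compounds that reduced the stress-induced luciferase reporter signal by more than about 70% of percent inhibition, limit read from the data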;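 note: 0% = tunicamycin plus vehicle and 100% = wells without tunicamycin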
CHOP UPR activ: apoptotic UPR (CHOP) activation. AID 449763. activation, % at 10 µM. hit rate 0.34% among 330,000. CHO-CHOP luciferase reporter, luminescence; percent of tunicamycin response over DMSO baseline;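 active = at 10 µM dose, activation of 40% or more, normalized to positive control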;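 note: 100% = tunicamycin at 10 µg/mL and 0% = DMSO alone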
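Assay system: CHO-CHOP cells, stable luciferase reporter of PERK-eIF2a-CHOP signalling / Buffer or medium: F12 plus 10% serum / Compound dosing: one dose, 10 µM in 0.5% DMSO / Times: 6 h compound treatment, 37 °C / Technique: luciferase luminescence / Read-out: % reporter activation, DMSO baseline versus tunicamycin full activation / Benchmarks: tunicamycin and DMSO controls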
Fh CTSL1 inh: counter-screen for PFM18AAP inhibitors: inhibitors of F. hepatica cathepsin L1 | recombinant F. hepatica cathepsin L1, Z-Leu-Arg-MCA fluorescence | inhibition, % at 5.96 µM | hit rate 0.49% among 300,000 | AID 1906;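 active = inhibition above the mean of all tested compounds plus 3 SD, set per screening campaign, cut at about 17% in these data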;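 note: 0% = plate median of test compound wells and 100% = 1 µM Z-Phe-Ala-diazomethylketone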
UPR XBP1 act: adaptive UPR (XBP1) activation. hit rate 0.33% among 330,000. CHO-XBP1 luciferase reporter, IRE1-XBP1 UPR activation, luminescence; percent of tunicamycin response, DMSO as zero. activation, % at 20 µM;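 active = versus positive control, 20 µM dose yields 30% or more activation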;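 note: 100% = tunicamycin at 10 µg/mL and 0% = DMSO only wells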
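Test system: CHO-XBP1 luciferase reporter cells | Buffer or medium: Serum-containing F12 medium, 10% FBS | Schedule: 6 h compound exposure at 37 °C, 5% CO2 | Detection: Steady-Glo luciferase glow luminescence, 10 min after reagent addition | Read-out basis: Activation, % of tunicamycin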
CHOP UPR conf: apoptotic UPR (CHOP) activation, confirmed. shares compounds with CHOP UPR activ. CHO-CHOP cells, CHOP-luciferase reporter luminescence; percent of tunicamycin response, DMSO as zero. activation, % at 10 µM. hit rate 64% among 1,000. AID 463112; in the data active = activation above about 33%;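 note: 0% = DMSO wells and 100% = tunicamycin 10 µg/mL wells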
* = called active by the depositor; i = inactive; . = no result shown. Shown is part of a subset that was picked to be rich in hits.

SMILES | UCH37 inh | CHOP inhibitor | CHOP UPR activ | Fh CTSL1 inh | UPR XBP1 act | CHOP UPR conf
CCOc1cc(C=NN=C(N)c2nonc2N)cc(Br)c1OCc1cccc2ccccc12 | 5.3 | . | . | . | . | .
Cc1ccccc1C=NNC(=O)c1sccc1C | 0.4 | . | . | . | . | .
N#C/C(=C/c1ccc(N2CCCCCC2)o1)c1ccc(F)cc1 | 7.0 | . | 98.4* | 9.2 | 0.4 | 21.9
COC(=O)c1cc(=O)nc2sccn12 | -17.3 | 67.6 | -0.9 | 1.7 | -2.8 | .
CC1=CC(C)(C)N2C(=O)C3(C(C#N)=C(N)OC4=C3C(=O)CCC4)c3c(C)c(C)cc1c32 (stereo unspecified) | 4.4 | 49.5 | 1.0 | -0.7 | -0.2 | .
CCOc1ccc2nc(Cl)c(C3CC(c4ccccc4)=NN3C(=O)c3ccco3)cc2c1 (stereo unspecified) | 1.7 | 95.8* | 123.7* | 0.3 | 121.9* | -0.6
COc1ccc(-n2nc3c(c2NC(=O)CCl)CSC3)cc1 | . | . | 49.4* | 72.1* | -5.5 | 3.7
COc1ccc(N=Nc2ccc(O)c3ncccc23)cc1 | 7.2 | 61.0 | 153.0* | 4.7 | 10.6 | 148.2*
Cc1ccccc1Oc1nc(-c2ccccn2)nc2ccccc12 | 3.6 | 3.6 | 48.6* | -2.2 | 18.2 | 8.1
CCOC(=O)C(=Cc1ccc(OCc2ccc([N+](=O)[O-])cc2)c(OC)c1)C(=O)OCC | -3.5 | 65.6 | 219.4* | 1.3 | 5.3 | 247.0*
CCOC(=O)C(=Cc1ccc(-n2ccnc2)cc1)C(=O)OCC | 6.6 | 0.7 | 188.2* | -0.1 | -4.3 | 142.1*
CCOC(=O)Cn1c(=NC(=O)CN2C(=O)CCC2=O)sc2cc(S(N)(=O)=O)ccc21 | 0.5 | -0.7 | 1.3 | -0.2 | -0.3 | .
Oc1ccc(N=Nc2ccc3c(c2)OCCO3)c2cccnc12 | 5.9 | -0.3 | 8.3 | 6.2 | -1.8 | .
CSc1ccccc1NC(=O)CN(C)C(=O)COc1cccc2cccnc12 | -1.8 | . | 47.6* | . | 13.0 | 12.5
O=C(C#Cc1cccc([N+](=O)[O-])c1)c1ccccc1 | 5.5 | 107.8* | 133.8* | 22.3* | -4.8 | 187.7*
Oc1ccc(/C=N/N=C/c2ccc(O)c(O)c2)cc1O | . | . | 66.7* | 1.8 | 28.3 | 9.2
CCCCCCc1cc2cc(C(=O)OCC)c(=O)oc2cc1O | i | 21.6 | 1.1 | -3.2 | 1.7 | .
COc1ccc(-n2ncc(Cl)c(Cl)c2=O)cc1 | 3.6 | 69.7 | 50.5* | . | -6.6 | 22.5
O=[N+]([O-])c1ccc(Sc2cccc3cccnc23)c([N+](=O)[O-])c1 | 8.1 | 15.3 | 256.0* | 0.8 | -2.0 | 158.2*
COc1ccccc1/C=C/C(=O)NCC(=O)NN=Cc1ccccc1[N+](=O)[O-] | 7.0 | . | . | . | . | .
COc1cc(/C=N/NC(N)=S)cc(Br)c1OCc1ccccc1F | . | 32.1 | 51.5* | 5.2 | 25.7 | 11.6
Cc1nnc(SCC(=O)Nc2ccccc2NC(=O)CSc2nnc(C)s2)s1 | -0.2 | 16.8 | -0.1 | -1.0 | -1.2 | .
O=C(NCc1cccs1)Nc1cccc(Cl)c1 | 3.0 | . | 2.0 | -1.4 | 0.6 | .
CC(=NNC(=O)Cc1csc(N2CCOCC2)n1)c1ccccc1 | 4.3 | . | . | . | . | .
COc1ccc(O)c(/C=N/Nc2nc(C)cc(-c3ccccc3)n2)c1 | . | . | 6.3 | -0.1 | -1.6 | .
SMILES | UCH37 inh | CHOP inhibitor | CHOP UPR activ | Fh CTSL1 inh | UPR XBP1 act | CHOP UPR conf
Cc1[nH]c(=O)[nH]c(=O)c1CSc1nnc([C@@H](NC(=O)OC(C)(C)C)C(C)C)o1 | 2.1 | -4.8 | -2.6 | 3.5 | -1.4 | .
Cc1cc(C(=O)CSc2nc(N)cc(=O)[nH]2)c(C)n1CC1CCCO1 (stereo unspecified) | 4.5 | . | 1.9 | . | -2.2 | .
S=c1[nH]nc(C2CCCCC2)n1N=Cc1cccc(Cl)c1Cl | 4.0 | . | . | . | . | .
CCCOc1ccc(/C=N/NC(=O)C2CCCN2S(=O)(=O)c2ccc(Cl)cc2)cc1 (stereo unspecified) | . | -23.8 | -1.3 | 1.1 | -4.5 | .
CC1=NOC(=O)/C1=C\c1ccc(-c2ccc(Cl)cc2Cl)o1 | . | 112.1* | 105.7* | . | 2.3 | 110.2*
COC(=O)C1=C(C)N(c2ccc(C)c(C)c2)/C(=C/c2cccs2)C1=O | 0.8 | 9.7 | 90.2* | -0.6 | 14.6 | 50.5*
COc1cccc(N=Nc2ccc(O)c3ncccc23)c1 | . | . | 106.7* | -0.4 | 7.3 | 86.2*
Cc1ccc(S(=O)(=O)N(C(=O)c2ccncc2)c2ccc(OC(=O)c3ccncc3)c3ccccc23)c(C)c1 | 3.9 | -199.8 | 58.7* | -8.8 | -2.8 | 113.2*
O=C(NN=Cc1ccc(O)c([N+](=O)[O-])c1)C1CC1(c1ccccc1)c1ccccc1 (stereo unspecified) | 9.5 | . | . | . | . | .
O=[N+]([O-])c1ccc(-c2ccc(C=NNc3nc(N4CCCC4)nc(N4CCCC4)n3)o2)cc1 | -0.4 | . | . | . | . | .
COc1ccc(Nc2ccc3c(c2)=NC2(CCCCC2)[N+]=3[O-])cc1 | 19.0 | -35.6 | 44.8* | -0.7 | 12.9 | 20.6
Cc1ccc(-c2nc(SCC(=O)Nc3cc(C)on3)c3c(=O)n(C)c(=O)n(C)c3n2)cc1 | 0.9 | . | 58.1* | 3.0 | 27.0 | 104.5*
COc1cccc(-n2c(SCC(=O)Nc3cc(C)on3)nc3ccccc3c2=O)c1 | 3.9 | -2.1 | 2.8 | -1.9 | 2.7 | .
O=C(c1ccc(Br)cc1)C(CN1CCOCC1)c1ccccc1 (stereo unspecified) | 3.9 | . | 105.1* | -2.2 | 0.2 | 137.3*
COc1ccc(NC(=O)Cn2c(=O)n(-c3ccccc3)c(=O)c3oc4ccccc4c32)c(OC)c1 | . | -6.0 | 2.1 | 5.0 | -1.9 | .
Cc1cc(C)n(-c2nnc(C)n2N=Cc2ccc(O)cc2)n1 | 3.8 | . | . | . | . | .
O=C(NN=Cc1ccccc1)c1ccc(N2CCCC2=O)cc1 | 4.8 | . | . | . | . | .
CC(C)N1CSC(=S)N(Cc2ccccc2)C1 | 1.9 | 24.0 | 74.7* | -2.5 | 0.7 | 93.5*
